# Measured values taken from article PMC10798254 (Indian Journal of Nuclear Medicine : IJNM : The Official …, 2023).
# Assays:
# [1] = Stability of 68Ga-FAPI till 4 hrs by ITLC; type: physicochemical
# [2] = RCP of 68Ga-FAPI over time by TLC and HPLC; type: physicochemical
# Summary of the method: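 Radiolabelled yield and RCP of the product were assessed by gradient HPLC and by TLC, using 0.1M sodium citrate and 50% acetonitrile as solvents. Physical appearance, pH and colour were also checked.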
# [3] = In-vitro stability of 99mTc-glibenclamide; type: physicochemical; details: solution in PEG 400, ethanol, DMSO stored at 2-8 C, without lyophilization
# [4] = tested on: metastatic pheochromocytoma and paraganglioma; experiment: I-131 MIBG therapy of metastatic pheochromocytoma and paraganglioma; type: in vivo, patients
# medullary thyroid cancer = experiment: 131I-mIBG therapy of medullary thyroid cancer; type: in vivo, patients
# Summary of the method: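 131I-mIBG given as dose-adjusted intravenous infusions in 100 ml 0.9% sodium chloride by syringe pump over 3 hours, at 30.5 to 120 mCi per dose. Twenty-three therapy doses in total, 1–4 per patient.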
# HCC827 = experiment: Methylene blue IC50 assay; type: cell-based; details: Homo sapiens
# NCI-H1975 = experiment: Methylene blue IC50 assay; type: cell-based; details: Homo sapiens
# NCI-H3255 = experiment: Methylene blue IC50 assay; type: cell-based; details: Homo sapiens
# QG56 (wild-type EGFR) = experiment: Methylene blue IC50 assay; type: cell-based; details: Homo sapiens, QG-56
# carcinoma prostate = experiment: Detection of metastatic disease in carcinoma prostate, PET-CT; type: in vivo, patients; details: for detection rate, lymph nodes: 50 patients, head-to-head; for detection rate, skeletal metastases / detection rate, soft tissue metastases: in vivo
# Glioblastoma multiforme = experiment: [64Cu]CuCl2 PET in glioblastoma multiforme; type: in vivo, patients
# [5] = tested on: metastatic prostate cancer; experiment: 99mTc-PSMA SPECT/CT vs 68Ga-PSMA PET/CT lesion detection; type: in vivo, patients
# Summary of the method: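 61 male patients with metastatic prostate cancer (mean age 67 ± 7.82 years) received i.v. 99mTc-PSMA, mean 12.82 ± 1.15 mCi. Anterior and posterior whole-body images were taken at 2.0 and 4.0 h on a dual-head gamma camera (matrix 256×1024, 12 cm/min). Lesion counts were compared against 68Ga-PSMA.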
# [6] = tested on: estrogen receptor-positive (ER+) tumors; experiment: Tumor localization of 99mTc-; type: in vivo
# kidney = experiment: Effect of probenecid on renal uptake of 68Ga-DOTATATE and 68Ga-PSMA11; type: in vivo, Wistar rats; details: control versus experimental groups
# [7] = tested on: papillary thyroid carcinoma; experiment: Empirical radioiodine therapy in papillary thyroid carcinoma; type: in vivo, patients; details: of 100
# Summary of the method: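 100 papillary thyroid carcinoma patients received 1–3 empirical radioiodine ablations and were followed from 6 months to 12 years. Histologies were classical, follicular, oncocytic, tall cell and microcarcinoma. Disease status was judged from serum thyroglobulin trend during follow-up.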
# thyroid remnant = experiment: 131I remnant ablation in differentiated thyroid cancer; type: in vivo, patients
# [8] = tested on: peripheral blood lymphocytes; experiment: Cytokinesis block micronuclei assay after therapeutic 131I; type: in vivo, patients
# Summary of the method: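 Blood was drawn from 18 thyroid cancer patients before and 72 hrs after a single oral therapeutic 131I dose (5.7 ± 2.1 GBq). Nine healthy volunteers served as controls. Samples were run by standard cytokinesis-block micronucleus protocol, scoring MN, NBUDs and NBR per 1000 binucleate PBLs.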
# U87 = details: temozolomide sensitive line; stated in methods, ref not given; cited from earlier work
# LN18 = details: temozolomide resistant line; stated in methods, ref not given; cited from earlier work
# amyloid-beta (Aβ42) = amyloid-beta (Aβ42) (Homo sapiens, UniProt P05067); experiment: Binding to synthetic Aβ42 peptide and molecular modeling; details: compared to monomeric counterparts
# BIRADS-V breast lesions = experiment: 99mTc-MDM scintimammography; type: in vivo, patients
# Summary of the method: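 For labelling, 15–20 mCi sodium pertechnetate was added to the kit vial and made up to 1.5 ml with 0.9% NaCl. It was incubated 15–20 min, then 0.22 µm filtered. 15–20 mCi was injected i.v. under the gamma camera. Spot views (anterior/posterior and lateral prone) were taken at 10, 60 and 180 min, and uptake mean and SD calculated at each time.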
# HeLa cells (PDL-1) = experiment: Cell binding; type: cell-based, human; details: plateau after 30 minutes
# HeLa xenograft = experiment: In-vivo biodistribution; set-up: species or system SCID mice; details: mouse
# B16F10 cells = experiment: Cell binding; type: cell-based; details: plateau after 30 minutes
# melanoma tumor (B16F10) = experiment: In-vivo biodistribution; set-up: species or system C57BL6 mice; details: mouse
# [9] = tested on: mCRPC with liver metastases; experiment: [177Lu]Lu-PSMA-617 in mCRPC with liver metastases; type: in vivo, patients
# CXCR4 receptors [10] = molecular target: T1, CXCR4 receptors (Homo sapiens, UniProt P61073); type: in vivo, patients
# RGD binding integrins = type: in vivo, patients
# CXCR4 receptors [11] = molecular target: T1, CXCR4 receptors; set-up: species or system patients; details: in vivo
# [12] = Biodistribution and dosimetry of 177Lu-DOTA-rituximab; type: in vivo, patients
# Summary of the method: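 22 patients received a diagnostic administration, mean 288.6 MBq. Blood clearance, organ residence times and effective half-life were derived. Whole-body and organ (liver, spleen, kidneys, bone marrow) absorbed doses were expressed per MBq using OLINDA/EXM v2.1.1.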
# T1 sequence (P61073 whole entry): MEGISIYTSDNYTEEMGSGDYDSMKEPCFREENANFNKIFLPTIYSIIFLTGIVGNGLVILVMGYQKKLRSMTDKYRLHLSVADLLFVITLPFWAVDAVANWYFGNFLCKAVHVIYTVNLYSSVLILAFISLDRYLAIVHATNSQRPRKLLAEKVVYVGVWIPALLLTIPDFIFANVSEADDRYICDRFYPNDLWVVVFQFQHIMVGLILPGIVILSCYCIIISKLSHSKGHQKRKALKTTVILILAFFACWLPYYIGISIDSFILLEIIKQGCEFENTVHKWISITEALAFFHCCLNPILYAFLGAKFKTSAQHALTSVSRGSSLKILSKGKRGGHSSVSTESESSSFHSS
# amyloid-beta (Aβ42), sequence (P05067 672-713): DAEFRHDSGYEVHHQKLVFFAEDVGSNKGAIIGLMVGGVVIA
compound,measurement,setting,value
N#C[C@@H]1CC(F)(F)CN1C(=O)CNC(=O)c1ccnc2ccc(OCCCN3CCN(C(=O)CN4CCN(CC(=O)[O-])CCN(CC(=O)[O-])CCN(CC(=O)[O-])CC4)CC3)cc12.[68Ga+3] [68Ga-DOTA-FAPI04],stability (RCP) at 4 hrs,[1],96.31%
same,RCP by TLC,"[2]; 0.1M Na citrate, 30 min",98.84±0.7%
same,RCP by TLC,"[2]; 0.1M Na citrate, 1 h",98.27±0.81%
same,RCP by TLC,"[2]; 0.1M Na citrate, 2 h",97.18±1.5%
same,RCP by TLC,"[2]; 50% acetonitrile, 30 min",98.24±0.86%
same,RCP by TLC,"[2]; 50% acetonitrile, 1 h",97.84±0.98%
same,RCP by TLC,"[2]; 50% acetonitrile, 2 h",96.89±1.1%
same,RCP by HPLC,[2]; 30 min,100%
same,RCP by HPLC,[2]; 1 h,100%
same,RCP by HPLC,[2]; 2 h,100%
"COc1ccc(Cl)cc1C(=O)NCCc1ccc(S(=O)(=O)NC(=O)NC2CCCCC2)cc1 [GBD, Glibenclamide]",period for which solubilized drug solution was labeled efficiently,[3],2 months
"N=C(N)NCc1cccc([131I])c1 [I-131 MIBG, Metaiodobenzylguanidine]",immediate side effect post therapy,[4]; 20 patients,only one patient experienced severe vomiting
same,patients with symptomatic relief,[4]; in vivo,70%
same,progressive disease,[4]; in vivo,9/20
same,partial response,[4]; ~100mCi i.v. per therapy,11/20
same,calcitonin levels remained stable,"medullary thyroid cancer; 30.5 to 120 mCi per dose, 1-4 doses",8/13
same,calcitonin levels progressed,medullary thyroid cancer; in vivo,5/13
same,regression on repeat mIBG scans,medullary thyroid cancer; in vivo,3/12
same,side effects,medullary thyroid cancer; in vivo,no reported side effects
"C=CC(=O)Nc1cc(Nc2nccc(-c3cn(C)c4ccccc34)n2)c(OC)cc1N(C)CCN(C)C [Osimietinib, Osimertinib]",IC50,HCC827,2 nM
same,IC50,NCI-H3255,4 nM
same,IC50,QG56 (wild-type EGFR),1800 nM
"[64Cu+2].[Cl-].[Cl-] [^64CuCl2, 64-copper chloride]","detection rate, lymph nodes",carcinoma prostate,79%
same,"detection rate, skeletal metastases",carcinoma prostate,77.3%
same,"detection rate, soft tissue metastases",carcinoma prostate,80.6%
same,SUVmax,"Glioblastoma multiforme; first imaging, 2 patients",1.12
same,tolerability,Glioblastoma multiforme; in vivo,well-tolerated
O=C([O-])CN(CCN(CC(=O)[O-])Cc1cc(CCC(=O)NCCCCCC(=O)NCCCC[C@H](NC(=O)N[C@@H](CCC(=O)O)C(=O)O)C(=O)O)ccc1[O-])Cc1cc(CCC(=O)O)ccc1[O-].[68Ga+3].[OH3+] [^68Ga-PSMA-11],"detection rate, lymph nodes",carcinoma prostate,99%
same,"detection rate, skeletal metastases",carcinoma prostate,99%
same,"detection rate, soft tissue metastases",carcinoma prostate,85.4%
O=C([O-])CN(CCN(CC(=O)[O-])Cc1cc(CCC(=O)NCCCCCC(=O)NCCCC[C@H](NC(=O)N[C@@H](CCC(=O)O)C(=O)O)C(=O)O)ccc1[O-])Cc1cc(CCC(=O)O)ccc1[O-].[68Ga+3].[OH3+] [^68Ga-PSMA],pelvic lesions detected,[5]; 61 patients,341 lesions
same,extra pelvic distant metastatic lesions detected,[5]; in vivo,237 lesions
same,total lesions detected,[5]; in vivo,578 lesions
"CC12CCC3c4ccc(O)cc4CCC3C1CCC2(O)c1cn(CCNC(=O)CN(CCN(CCN(CC(=O)O)CC(=O)NCCn2cc(C3(O)CCC4C5CCc6cc(O)ccc6C5CCC43C)nn2)CC(=O)O)CC(=O)O)nn1 (stereo not drawn) [^99mTc[(EST)2DT], 5,8-bis(carboxymethyl)-13-(4-(3,17-dihydroxy-13-methyl-7,8,9,11,12,13,14,15,16,17-decahydro-6H-cyclopenta[α]phenanthren-17-yl)-1H-1,2,3-triazol-1-yl)-2-(2-(2-(4-(3,17-dihydroxy-13-methyl-7,8,9,11,12,13,14,15,16,17-decahydro-6H-cyclopenta[α]phenanthren-17-yl)-1H-1,2,3-triazol-1-yl)ethylamino)-2-oxoethyl)-10-oxo-2,5,8,11-tetraazatridecane-1-carboxylic acid, metal not drawn]",T/M ratio,[6]; at 2.0 hours,1.11 ± 0.34
same,increase in tumor localization,[6]; in vivo,fivefold
"CCCN(CCC)S(=O)(=O)c1ccc(C(=O)O)cc1 [probenecid, Probenecid]",change in kidney excretion pattern,kidney,no significant change
[131IH] [radioiodine],progression post empirical therapy,[7],Fifty-two
same,regression of disease (decreasing serum thyroglobulin),[7],38 patients
same,successful remnant ablation,thyroid remnant; baseline S Tg <12.3,84.1%
same,successful remnant ablation,thyroid remnant; baseline S Tg more than 12.3,21.2%
same,patients with successful ablation in a single dose,"thyroid remnant; of 383, 70.3 ± 33.6 mCi",251 patients
same,NBUDS /1000 BN PBLs post exposure,"[8]; 72 hrs after 5.7 ± 2.1 GBq, Pre 7.4 ± 5.3, n = 18",11.9 ± 7.2
same,NBR /1000 BN PBLs post exposure,"[8]; 72 hrs after exposure, Pre 5.7 ± 4.4",14.4 ± 8.1
Cn1nnc2c(C(N)=O)ncn2c1=O [temozolomide],IC50,U87,10000 to 100000 nM
same,IC50,LN18,400000 to 500000 nM
"CN(CCOc1ccc(C(=O)/C=C/c2ccc(N(C)C)cc2)cc1)CCOc1ccc(C(=O)/C=C/c2ccc(N(C)C)cc2)cc1 [¹¹C-(Chal)2DEA-Me, (2E,2′E)-1,1′-((((methylazanediyl)bis(ethane-2,1-diyl))bis(oxy))bis(4,1-phenylene))bis(3-(4-(dimethylamino)phenyl)prop-2-en-1-one)]",binding affinity,amyloid-beta (Aβ42),superior binding affinity compared to monomeric counterparts
DTPA-bis-methionine [^99mTc-MDM],mean Tu:Bkg ratio,"BIRADS-V breast lesions; Prone Lateral, 10min",1.89 ± 0.578
same,mean Tu:Bkg ratio,"BIRADS-V breast lesions; Prone Lateral, 1hr",1.95 ± 0.717
same,mean Tu:Bkg ratio,"BIRADS-V breast lesions; Prone Lateral, 3hrs",2.059 ± 0.728
same,mean Tu:Bkg ratio,"BIRADS-V breast lesions; anterior view, 10min",2.606 ± 0.601
same,mean Tu:Bkg ratio,"BIRADS-V breast lesions; anterior view, 3hrs",3.04 ± 1.114
[^90Y]Y-CHX-A”-DTPA-Atezolizumab,binding with cells,HeLa cells (PDL-1),~ 18 ± 3.5%
same,retention in the tumor,HeLa xenograft,5.2 ± 2.5 % ID/gm
[^90Y]Y-CHX-A”-DTPA-Bevacizumab,binding in cells,B16F10 cells,Approximately 32 ± 3%
same,accumulation in tumor,melanoma tumor (B16F10),8.2 ± 2.7 % ID/g
[^177Lu]Lu-DOTA-Bevacizumab,binding in cells,B16F10 cells,Approximately 32 ± 3%
same,accumulation in tumor,melanoma tumor (B16F10),8.2 ± 2.7 % ID/g
[^177Lu]Lu-PSMA-617,Grade 3 anemia,[9]; 2/18 patients,11.1%
same,ORR,[9]; 4/14 patients,28.6%
same,best PSA-RR (PSA decline of ≥50%),"[9]; 4/16 patients, median cumulative 11.1 GBq over 1-7 cycles",25%
same,median OS,[9]; 95% CI: 11.5-14.5,13.0 months
^18F-FDG,"increase in mean SUVmax, PD",CXCR4 receptors [10]; n = 3,9.8%
same,"percent decrease in mean SUVmax, VGPR",CXCR4 receptors [10]; n = 6,68.8%
same,"percent decrease in mean SUVmax, CR",CXCR4 receptors [10]; n = 9,78.6%
same,"percent decrease in mean SUVmax, PR",CXCR4 receptors [10]; n = 12,43.3%
same,overall sensitivity,RGD binding integrins; in vivo,92.86%
same,overall specificity,RGD binding integrins; in vivo,100%
same,skeletal metastatic lesions seen,RGD binding integrins; of 23,78.26%
same,patients positive for the disease,RGD binding integrins; of 30,86.66%
same,soft tissue lesions seen,RGD binding integrins; of 47,100%
same,lung lesions seen,RGD binding integrins; of 130,90%
same,lesions with uptake,RGD binding integrins; of 200 lesions,91%
same,lesions with increased tracer uptake,CXCR4 receptors [11],55 lesions
^177Lu-DOTA-rituximab,effective half-life,[12]; 22 patients,104.5 ± 22 h
same,mean WB radiation absorbed dose,[12]; OLINDA/EXM,0.208 ± 0.03 mGy/MBq
same,mean WB effective dose,[12]; in vivo,0.196 ± 0.05 mGy/MBq
same,"mean radiation absorbed dose, bone marrow",[12]; in vivo,0.136 ± 0.02
same,"mean radiation absorbed dose, kidneys",[12]; in vivo,1.01 ± 0.42 mGy/MBq
same,"mean radiation absorbed dose, liver",[12]; in vivo,0.613 ± 0.21 mGy/MBq
same,"mean radiation absorbed dose, spleen",[12]; in vivo,1.68 ± 2 mGy/MBq
